One assay has as its system CYP199A4 F182A/P90A. The assay is described as follows: H2O2-dependent O-demethylation of benzoic acid derivatives, F182A/P90A. The conditions noted are these: catalyzed by F182A/P90A; P450 1 μM, substrate 2 mM, H2O2 10 mM, Tris-HCl pH 7.4, 30 °C. It is filed as biochemical, Rhodopseudomonas palustris. An outline of the steps:
(§1)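 Purified CYP199A4 double mutant (1 μM), a methoxy-substituted benzoic acid substrate (2 mM) and H2O2 (10 mM, the only oxidant) in Tris–HCl pH 7.4 at 30 °C. Demethylation and further-oxidation products are quantified against a benzophenone internal standard and expressed as turnover number per P450.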

Another assay deals with CYP199A4 F182A/D251E. Kind of assay: H2O2-dependent O-demethylation, F182A/D251E. In kind it is biochemical, Rhodopseudomonas palustris. In short, it runs like this:
(§2)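 Enzyme (1 μM) is reacted with methoxy-substituted benzoic acid substrate (2 mM) and H2O2 (10 mM) as sole oxidant, in Tris–HCl pH 7.4 at 30 °C. Demethylation products are quantified chromatographically against a benzophenone internal standard, and activity is expressed as turnover number.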

A further assay deals with CYP199A4 (wild type). The conditions noted are these: WT CYP199A4; cited from earlier work.
In a further assay the test system is CYP199A4 F182A/D251H. Kind of assay: H2O2-dependent O-demethylation, F182A/D251H. It is filed as biochemical, Rhodopseudomonas palustris. In short, it runs like this:
as §2

Assay [1] deals with engineered CYP199A4 peroxygenase variants. The assay is described as follows: O-demethylation by the library of engineered CYP199A4 peroxygenase variants. It is filed as biochemical, Rhodopseudomonas palustris. The conditions noted are these: H2O2-dependent reaction.
The test system of another assay is CYP199A4 F182A/V355A. The assay is described as follows: H2O2-dependent O-demethylation of benzoic acid derivatives, F182A/V355A. It is filed as biochemical, Rhodopseudomonas palustris. The settings on record: catalyzed by F182A/V355A. An outline of the steps: as §1
Another assay concerns the target T1, CYP199A4 F182A (Rhodopseudomonas palustris, UniProt Q2IU02, F183A).
T1 sequence (Q2IU02 1-410 F183A): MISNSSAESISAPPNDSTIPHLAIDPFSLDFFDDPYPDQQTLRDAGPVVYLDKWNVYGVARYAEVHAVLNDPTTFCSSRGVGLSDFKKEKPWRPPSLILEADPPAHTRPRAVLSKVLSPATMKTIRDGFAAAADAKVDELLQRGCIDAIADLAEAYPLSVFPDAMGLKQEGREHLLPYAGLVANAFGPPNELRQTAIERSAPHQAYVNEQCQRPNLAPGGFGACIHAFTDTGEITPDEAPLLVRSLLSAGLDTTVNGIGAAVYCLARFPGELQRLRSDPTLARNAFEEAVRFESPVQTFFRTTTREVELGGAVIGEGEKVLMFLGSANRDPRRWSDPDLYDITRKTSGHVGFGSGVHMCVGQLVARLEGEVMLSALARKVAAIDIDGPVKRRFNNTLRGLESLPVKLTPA
Kind of assay: UV-visible spectral titration of substrate binding.

pKd: −log10 of the molar value.

For the compound `COc1ccc(C(=O)O)cc1` [Compound 1, 4-methoxybenzoic acid], the “TON of demethylation product” value in the assay with CYP199A4 F182A/P90A was 1100 μM (μM P450)^−1. Further, the “reduction of catalytic activity compared with F182A” value in the assay on CYP199A4 F182A/D251E and in the assay on CYP199A4 F182A/D251H was 50 fold throughout. The “catalytic turnover number (TON) of H2O2-dependent demethylation” value in the assay on CYP199A4 (wild type) was 6 μM (μM P450)^−1.
In the case of `COc1cccc(C(=O)O)c1` [Compound 2, 3-methoxybenzoic acid], the “O-demethylation / conversion by the examined CYP199A4 variants (in words)” value (“O-demethylation / conversion” below) in assay [1] was “can be demethylated”.
Turning to `COc1ccccc1C(=O)O` [Compound 3, 2-methoxybenzoic acid], the “O-demethylation / conversion” value in assay [1] is “no reaction product was detected”.
With `COc1cc(OC)cc(C(=O)O)c1` [Compound 6, 3,5-dimethoxybenzoic acid], in assay [1], the “O-demethylation / conversion” value is given as “can be demethylated”.
In the case of `COc1ccc(OC)c(C(=O)O)c1` [Compound 7, 2,5-dimethoxybenzoic acid], the “O-demethylation / conversion” value in assay [1] is reported as “not converted”.
The same measure, in the same setting: to `COc1cccc(C(=O)O)c1OC` [Compound 8, 2,3-dimethoxybenzoic acid] belongs “not converted”; to `COc1cc(C(=O)O)cc(OC)c1OC` [Compound 9, 3,4,5-trimethoxy benzoic acid], “no conversions detected”.
For the compound `COc1ccc(C(=O)O)cc1C` [Compound 11, 3-methyl-4-methoxybenzoic acid], the TON of demethylation in the assay on CYP199A4 F182A/V355A (P450 1 μM, substrate 2 mM, H2O2 10 mM, Tris-HCl pH 7.4, 30 °C) was 1290 μM (μM P450)^−1.
For the compound `COc1c(C)cc(C(=O)O)cc1C` [Compound 12, 3,5-dimethyl-4-methoxy benzoic acid], the pKd (in general, the Kd on a negative log10 scale, so that one unit is a factor of ten) at CYP199A4 F182A was 3.91. For the same compound, in the assay on CYP199A4 F182A/V355A (H2O2-dependent reaction), the “product formed (in words)” value is listed as “a single product (not 3,5-dimethyl-4-hydroxybenzoic acid)”.
On to `COc1c(Cl)cc(C(=O)O)cc1Cl` [Compound 15, 3,5-dichloro-4-methoxy benzoic acid], for which the “O-demethylation / conversion” value in assay [1] is on record as “no conversions detected”.
For the compound `COc1ccc(C(=O)O)cc1[N+](=O)[O-]` [Compound 17, 4-methoxy-3-nitrobenzoic acid], in the assay on CYP199A4 F182A/P90A, the “TON of demethylation product” value is 926 μM (μM P450)^−1 and the “TON of over-oxidation product 4,5-dihydroxy-3-nitrobenzoic acid” value is on record as 416 μM (μM P450)^−1.
`COc1cc(C(=O)O)ccc1O` [Compound 20, 4-hydroxy-3-methoxybenzoic acid]: the “O-demethylation / conversion” value in assay [1] was “not demethylated”.
Take `COc1cc(C(=O)O)cc(OC)c1O` [Compound 21, 4-hydroxy-3,5-dimethoxybenzoic acid]: the “O-demethylation / conversion” value in assay [1] is on record as “did not convert”.

Values taken from publication PMC11134341 (Chemical Science, 2024).
